Paper PMC3862411 (International Journal for Parasitology, Drugs and Drug …, 2012)
“And” between values parts separate entries of the source, which are not always exact repeats. Equal entries are not always repeated. Marks after values point to notes of the source that are not given here.

Experiments:
[1] = system: resistant Haemonchus contortus; format: in vivo; conditions: for Total mass of H. contortus specimens recovered: day 1 and 2 post-treatment, IR 0.2 mg/kg
How it was run: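 Infected lambs got test compound intraruminally at 0.2 mg/kg, four killed at 0.5, 1 and 2 days. The total H. contortus mass from abomasal contents was washed in 4 °C saline, blotted, weighed and frozen at −20 °C. Drug was measured by fluorescence HPLC (C18, 0.2% acetic acid/methanol/acetonitrile 1.6/60/38.4, 1.5 ml/min, 30 °C, ex 365/em 475 nm). n = 4.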

[2] = system: Trichostrongylus colubriformis; assay: Adult nematode worm counts and efficacy 14 days post-treatment; format: in vivo; conditions: small intestine, 14 days post-administration, IR 0.2 mg/kg
How it was run: (§1)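 Romney Marsh lambs (27.2 ± 4.48 kg), naturally infected with resistant GI nematodes and grazing lucerne/clover pasture, got a single intraruminal dose of test compound at 0.2 mg/kg. Six treated and six untreated lambs were killed by captive bolt at day 14. Abomasal, small and large intestinal contents were counted by WAAVP guidelines. Geometric mean worm burdens gave % efficacy, treated versus untreated.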

[3] = system: Cooperia spp.; assay: as above; format: in vivo; conditions: small intestine, 14 days post-administration, IR 0.2 mg/kg
How it was run: as §1

[4] = system: Trichuris spp.; assay: as above; format: in vivo; conditions: large intestine, 14 days post-administration, IR 0.2 mg/kg
How it was run: as §1

[5] = Drug concentrations in GI contents and mucosal tissues; format: in vivo, lambs; conditions: for Drug concentration, abomasal mucosa / Drug concentration, intestinal mucosa: IR 0.2 mg/kg, lambs
How it was run: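 After intraruminal 0.2 mg/kg test compound, four infected lambs per time point were killed at 0.5, 1 and 2 days. Abomasal and cranial jejunum contents and mucosal tissue were sampled, stored at −20 °C and assayed by validated fluorescence HPLC (C18, 30 °C, ex 365/em 475 nm). Values are in ng/g, mean ± SD, n = 4.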

[6] = system: Nematodirus spp.; assay: Adult nematode worm counts and efficacy 14 days post-treatment; format: in vivo; conditions: small intestine, 14 days post-administration, IR 0.2 mg/kg
How it was run: as §1

[7] = system: resistant GI nematodes; assay: Faecal egg count reduction test; format: in vivo, GI nematodes in lambs; conditions: IR 0.2 mg/kg; for FECRT: 14 days post-treatment vs untreated control; for Mean epg (range), arithmetic mean of eggs per gram of faeces: Day 14 post-treatment
How it was run: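 Faeces were sampled at day −1 and day 14 after a single intraruminal 0.2 mg/kg dose to naturally infected lambs. Eggs per gram were counted by modified McMaster. FECRT compared arithmetic mean epg of treated versus untreated controls at day 14, with 95% confidence limits per Coles. Counts were compared by Kruskal–Wallis.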

[8] = system: Haemonchus spp.; assay: Adult nematode worm counts and efficacy 14 days post-treatment; format: in vivo; conditions: abomasum, 14 days post-administration, IR 0.2 mg/kg
How it was run: as §1

[9] = system: Teladorsagia spp.; assay: as above; format: in vivo; conditions: abomasum, 14 days post-administration, IR 0.2 mg/kg
How it was run: as §1

[10] = system: Trichostrongylus axei; assay: as above; format: in vivo; conditions: abomasum, 14 days post-administration, IR 0.2 mg/kg
How it was run: as §1

[11] = format: in vivo, lambs; conditions: for AUC: area under the concentration vs time curve extrapolated to infinity / Cmax: peak plasma concentration / Tmax: time to peak plasma concentration / t 1/2 el: elimination half-life: mean ± SD, n = 6
How it was run: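 Six infected lambs per group got test compound intraruminally at 0.2 mg/kg. Heparinized jugular blood was taken before and at 0, 3, 6, 9 h and 1–13 days, spun at 2000g for 20 min, and plasma assayed by fluorescence HPLC. Non-compartmental analysis: Cmax observed; AUC by trapezoidal rule extrapolated to infinity; t½ = ln2/λz; MRT from AUMC/AUC. Mean ± SD; ANOVA or Kruskal–Wallis.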

[12] = system: mammalian P-gp; conditions: in vitro; ref Lespine et al., 2007; cited from earlier work
[13] = sheep (lambs), abomasal mucosa, other: intraruminal, 0.2 mg/kg
[14] = sheep, plasma, other: intraruminal, 0.2 mg/kg

Molecule	Total mass of H. contortus specimens recovered [1] [g]	Efficacy, Trichostrongylus colubriformis [2] [%]	Worm counts (geometric mean), Trichostrongylus colubriformis [2]	Efficacy, Cooperia spp. [3] [%]	Worm counts (geometric mean), Cooperia spp. [3]	Efficacy, Trichuris spp. [4] [%]	Worm counts (geometric mean), Trichuris spp. [4]	Drug concentration, abomasal mucosa ([5]; 0.5 days post-treatment)	Efficacy, Nematodirus spp. [6] [%]	Worm counts (geometric mean), Nematodirus spp. [6]	FECRT [7]	Mean epg (range), arithmetic mean of eggs per gram of faeces [7]	Efficacy, Haemonchus spp. (H. contortus) [8] [%]	Worm counts (geometric mean), Haemonchus spp. [8]	Efficacy, Teladorsagia spp. [9] [%]	Worm counts (geometric mean), Teladorsagia spp. [9]	Efficacy, Trichostrongylus axei [10] [%]	Worm counts (geometric mean), Trichostrongylus axei [10]	Time up to which drug was detected in plasma ([11]; lambs, IR 0.2 mg/kg)	AUC: area under the concentration vs time curve extrapolated to infinity ([11]; lambs, IR 0.2 mg/kg, plasma)	further results
abamectin [ABM]	1.13 to 1.50	100	0	100	0	100	0	76.8 ± 11.6^a ng/g	99.8	2.32	0%	4460^a (1200–6000)	39.7	769	100	0	100	0	up to 8 days post-treatment	34.8 ± 11.3^a ng d/ml	Drug concentration, intestinal mucosa ([5]; 0.5 days post-treatment): 203 ± 11.5^a ng/g; Drug concentration, abomasal mucosa ([5]; 1 day post-treatment): 78 ± 24.2^a ng/g; Drug concentration, intestinal mucosa ([5]; 1 day post-treatment): 152 ± 12.4^a ng/g; Drug concentration, abomasal mucosa ([5]; 2 days post-treatment): 64.6 ± 45.4^ab ng/g; Drug concentration, intestinal mucosa ([5]; 2 days post-treatment): 118 ± 85.9^a ng/g; Cmax: peak plasma concentration ([11]; lambs, IR 0.2 mg/kg, plasma): 13.6 ± 2.64^a ng/ml; Tmax: time to peak plasma concentration ([11]; lambs, IR 0.2 mg/kg, plasma): 0.90 ± 0.26^a days; t 1/2 el: elimination half-life ([11]; lambs, IR 0.2 mg/kg, plasma): 1.10 ± 0.25^a days
CC[C@H](C)[C@H]1O[C@]2(CC[C@@H]1C)C[C@@H]1C[C@@H](C/C=C(\C)[C@@H](O[C@H]3C[C@H](OC)[C@@H](O[C@H]4C[C@H](OC)[C@@H](O)[C@H](C)O4)[C@H](C)O3)[C@@H](C)/C=C/C=C3\CO[C@@H]4[C@H](O)C(C)=C[C@@H](C(=O)O1)[C@]34O)O2 [IVM, ivermectin]	1.02 to 1.38	99.3	6.28	98.2	3.08	100	0	76.5 ± 9.83^a ng/g	99.5	4.87	0%	4620^a (1860–12480)	20.1	1021	99.7	5	100	0	up to 8 days post-treatment	23.6 ± 7.63^a ng d/ml	Drug concentration, intestinal mucosa ([5]; 0.5 days post-treatment): 198 ± 55.7^a ng/g; Drug concentration, abomasal mucosa ([5]; 1 day post-treatment): 58.2 ± 8.75^a ng/g; Drug concentration, intestinal mucosa ([5]; 1 day post-treatment): 117 ± 26.8^a ng/g; Drug concentration, abomasal mucosa ([5]; 2 days post-treatment): 42.6 ± 4.53^a ng/g; Drug concentration, intestinal mucosa ([5]; 2 days post-treatment): 128 ± 51.4^a ng/g; Cmax: peak plasma concentration ([11]; lambs, IR 0.2 mg/kg, plasma): 9.02 ± 1.47^b ng/ml; Tmax: time to peak plasma concentration ([11]; lambs, IR 0.2 mg/kg, plasma): 1.06 ± 0.52^a days; t 1/2 el: elimination half-life ([11]; lambs, IR 0.2 mg/kg, plasma): 1.15 ± 0.30^a days
CO/N=C1\C[C@]2(C[C@@H]3C[C@@H](C/C=C(\C)C[C@@H](C)/C=C/C=C4\CO[C@@H]5[C@H](O)C(C)=C[C@@H](C(=O)O3)[C@]45O)O2)O[C@H](/C(C)=C/C(C)C)[C@H]1C [MXD, moxidectin]	0.13 to 0.14	100	0	100	0	100	0		100	0	86% and 86.8%	570^b (240–960)	89.6	133	100	0	100	0	≤ 13 days post-treatment	29.5 ± 3.87^a ng d/ml	Drug concentrations recovered within adult H. contortus compared to ABM and IVM ([1]; day 2 post-treatment): lower; Affinity by mammalian P-gp compared to avermectin-type compounds [12]: lower affinity; Concentrations in GI contents and mucosal tissues compared to IVM and ABM ([5]; 2 days post-treatment): significantly lower; concentration at 0.5 days [5, 13]: 65.5 ± 9.74 ng/g; concentration at 1 day [5, 13]: 48.3 ± 12.7 ng/g; concentration at 2 days [5, 13]: 30.1 ± 5.8 ng/g; Plasma mean residence time (MRT) compared to ABM and IVM ([11]; lambs, IR 0.2 mg/kg): significant longer; Cmax [11, 14]: 11.3 ± 2.87 ng/mL; Tmax [11, 14]: 13 h; half-life [11, 14]: 113 h
